Measured values: ChEMBL document CHEMBL1130239, “Synthesis and evaluation of (S)-4-(3-(2'-[11C]isopropylamino)-2-hydroxypropoxy) -2H-benzimidazol -2-one ((S)-[11C]CGP 12388) and (S)-4-(3-((1'-[18F]-fluoroisopropyl)amino)-2-hydroxypropoxy) -2H- benzimidazol-2-one ((S)-[18F]fluoro-CGP 12388) for visualization of beta-adrenoceptors with positron …” (J Med Chem, 1997)

Columns and labels:
[1] = Partition coefficient (logP); type: physicochemical; settings: octanol/water
Summary of the method: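 50-100 μCi of tracer in 0.1 M phosphate buffer pH 7.4 (5 mL) plus n-octanol (5 mL). Shaken vigorously for 30 min at 37 °C, five mixtures. 100 μL of each layer gamma-counted. log P from the octanol/water count ratio, n = 5. A calculated value was also obtained with Pallas 1.2.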

[2] = species: Rattus norvegicus; experiment: Biodistribution of [11C]-CGP- 12388 (10 minutes post injection) in lung of male wistar rats; type: ADME, organism-based; settings: in vivo
Summary of the method: (§1)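 Male Wistar rats (200 ± 20 g) under pentobarbital anesthesia (60 mg/kg ip) got iv saline (controls, n = 4) or 500 μg (±)-propranolol (blocking, n = 4) <1 min before the tracer. Tracer dose was 1 MBq (30 pmol) in 0.3 mL. Rats were killed by heart extirpation at 10 min and tissues counted. Plasma was spun 3 min at 1000g. Uptake is given as DAR, mean ± SD.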

[3] = species: Rattus norvegicus; experiment: Biodistribution of [11C]-CGP- 12388 (10 minutes post injection) in heart of male wistar rats; type: ADME, organism-based; settings: in vivo; summary of the method: as §1

Structure (SMILES): [3H]c1cc([3H])c2c(c1OCC(O)CNC(C)(C)C)=NC(=O)N=2 (stereo not drawn)
- logP [1]: -0.5
- DAR [2]: 2.3
- DAR [3]: 0.94
